Converted amounts (≈) assume the structure as drawn.
What was measured:
Pichia kudriavzevii = assay: Antifungal activity against Candida krusei ATCC 6258 after 48 hrs by broth dilution method; assay type: functional; details: Pichia kudriavzevii, ATCC 6258, 48 h
In short: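 Yeasts tested per CLSI M27-A3 with minor changes. An overnight YPD culture (35 °C, 200 rpm) was adjusted to OD600 0.12 and diluted in MOPS-buffered RPMI 1640 (pH 7.0) to a final 1–2 × 10^3 CFU/mL. Compounds 0.015–31.3 µg/mL, DMSO <1.25%.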

Aspergillus nidulans [1] = assay: Ratio of MIC in presence of 10% FBS to MIC in absence of 10% FBS for Aspergillus nidulans ATCC 38163; assay type: functional
In short: (§1)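 MIC broth dilution run in parallel in RPMI 1640 with or without 10% fetal bovine serum against C. albicans ATCC 10231, C. parapsilosis ATCC 22019 and A. nidulans ATCC 38163.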

Candida parapsilosis [2] = assay: Ratio of MIC in presence of 10% FBS to MIC in absence of 10% FBS for Candida parapsilosis ATCC 22019; assay type: functional; in short: as §1
Candida albicans [3] = assay: Antifungal activity against itraconazole and fluconazole susceptible Candida albicans ATCC MYA-2876 after 48 hrs by broth dilution method; assay type: functional; details: Candida albicans, ATCC MYA-2876, 48 h
Aspergillus nidulans [4] = assay: Antifungal activity against Aspergillus nidulans ATCC 38163 after 48 hrs by broth dilution method; assay type: functional; details: Aspergillus nidulans, ATCC 38163, 48 h
In short: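 A. nidulans run per CLSI M38-A2. PDA spores were filtered through glass wool and counted by hemocytometer. Test range 0.03–31.3 µg/mL in MOPS-buffered RPMI 1640 (pH 7.0), final 5 × 10^5 CFU/mL.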

Candida albicans [5] = assay: Antifungal activity against itraconazole and fluconazole resistant Candida albicans ATCC MYA-1003 after 48 hrs by broth dilution method; assay type: functional; details: Candida albicans, ATCC MYA-1003, 48 h
In short: (§2)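 CLSI M27-A3 broth microdilution with minor modifications. Overnight YPD culture grown at 35 °C, 200 rpm, adjusted to OD600 0.12, diluted in RPMI 1640 buffered to pH 7.0 with 0.165 M MOPS to a final 1–2 × 10^3 CFU/mL. Test compounds at 0.015–31.3 µg/mL, 48 h at 35 °C, DMSO <1.25%. […] Triplicate.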

[6] = Solubility of the compound in DMSO; assay type: physicochemical
A549 = assay: Cytotoxicity against human A549 cells up to 31 ug/ml after 24 hrs by resazurin-based fluorescence assay; assay type: cell-based; details: a549, 24 h
In short: (§3)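 Cells grown in DMEM with 10% FBS at 37 °C, 5% CO2, and seeded at 10000 (HEK-293) or 3000 (BEAS-2B, A549) per well. After 16 h, exposed 24 h to 0.13–31 µg/mL final in medium with 0.1–0.4% DMSO. Resazurin added for 6–10 h; fluorescence read at 560/590 nm and survival normalized to DMSO control after background subtraction. Triton X-100 12.5% v/v positive control; duplicate.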

Candida albicans [7] = assay: Antifungal activity against itraconazole and fluconazole susceptible Candida albicans ATCC MYA-2310 after 48 hrs by broth dilution method; assay type: functional; details: Candida albicans, ATCC MYA-2310, 48 h
BEAS-2B = assay: Cytotoxicity against human BEAS2B cells up to 31 ug/ml after 24 hrs by resazurin-based fluorescence assay; assay type: cell-based; in short: as §3
Candida albicans [8] = assay: Antifungal activity against itraconazole and fluconazole resistant Candida albicans ATCC 90819 after 48 hrs by broth dilution method; assay type: functional; details: Candida albicans, ATCC 90819, 48 h; in short: as §2
HEK293 = assay: Cytotoxicity against HEK293 cells up to 31 ug/ml after 24 hrs by resazurin-based fluorescence assay; assay type: cell-based; details: human, hek293, 24 h; in short: as §3
Candida albicans [9] = assay: Antifungal activity against Candida albicans ATCC 10231 after 48 hrs in the presence of 10% FBS by broth dilution method; assay type: functional; details: ATCC 10231, 48 h
Candida albicans [10] = assay: Ratio of MIC in presence of 10% FBS to MIC in absence of 10% FBS for Candida albicans ATCC 10231; assay type: functional; in short: as §1
Aspergillus terreus = assay: Antifungal activity against Aspergillus terreus ATCC MYA-3633 after 48 hrs by broth dilution method; assay type: functional; details: Aspergillus terreus, ATCC MYA-3633, 48 h
In short: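 Molds tested per CLSI M38-A2. Spores were harvested from sporulating PDA cultures by filtering through glass wool and counted on a hemocytometer. Serial dilutions (0.03–31.3 µg/mL) were made in RPMI 1640 buffered to pH 7.0 with 0.165 M MOPS, final inoculum 5 × 10^5 CFU/mL.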

[11] = Aqueous solubility of the compound; assay type: physicochemical; details: buffer
Aspergillus flavus = assay: Antifungal activity against Aspergillus flavus ATCC MYA-3631 after 48 hrs by broth dilution method; assay type: functional; details: ATCC MYA-3631, 48 h
Candida albicans [12] = assay: Antifungal activity against Candida albicans ATCC 64124 after 48 hrs by broth dilution method; assay type: functional; details: Candida albicans, ATCC 64124, 48 h; in short: as §2
Candida albicans [13] = assay: Antifungal activity against itraconazole and fluconazole resistant Candida albicans ATCC MYA-1237 after 48 hrs by broth dilution method; assay type: functional; details: Candida albicans, ATCC MYA-1237, 48 h; in short: as §2
Candida albicans [14] = assay: Antibiofilm activity against voriconazole resistant Candida albicans ATCC 64124 sessile cells incubated for 24 hrs by XTT reduction assay; assay type: functional; details: ATCC 64124, 24 h
In short: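 Strain B grown overnight in YPD broth at 35 °C, diluted to OD600 0.1 (~10^6 CFU/mL), then grown statically for 24 h at 37 °C to form biofilm. Washed with PBS, then drug in RPMI 1640 at 0.12–62.5 µg/mL for 24 h at 37 °C. Read-out: XTT 0.5 mg/mL with menadione 1 µM, 2 h, A490. SMIC50/SMIC80 are 50%/80% decreases versus drug-free biofilm. Duplicate.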

Nakaseomyces glabratus = assay: Antifungal activity against Candida glabrata ATCC 2001 after 48 hrs by broth dilution method; assay type: functional, CBS 138; details: Nakaseomyces glabratus, CBS 138, 48 h
Candida albicans [15] = assay: Ratio of MIC80 for voriconazole resistant Candida albicans ATCC 64124 sessile cells to MIC for voriconazole resistant Candida albicans ATCC 64124; assay type: functional
Candida albicans [16] = assay: Antifungal activity against Candida albicans ATCC 10231 after 48 hrs by broth dilution method; assay type: functional; details: ATCC 10231, 48 h
Candida parapsilosis [17] = assay: Antifungal activity against Candida parapsilosis ATCC 22019 after 48 hrs by broth dilution method; assay type: functional; details: Lodderomyces parapsilosis, ATCC 22019, 48 h

## CCCCCCCCCCCCN1CCNCC1
Pichia kudriavzevii
  MIC: 7.7 µM (≈ 1.96 µg/mL)
Aspergillus nidulans [1]
  Ratio: 2 - 8
Candida parapsilosis [2]
  Ratio: 2 - 8
Candida albicans [3]
  MIC: 15.3 µM (≈ 3.89 µg/mL)
Aspergillus nidulans [4]
  MIC: 7.7 µM (≈ 1.96 µg/mL)
Candida albicans [5]
  MIC: 15.3 µM (≈ 3.89 µg/mL)
[6]
  solubility: Soluble
A549
  Activity: Toxic
Candida albicans [7]
  MIC: 15.3 µM (≈ 3.89 µg/mL)
BEAS-2B
  Activity: Toxic
Candida albicans [8]
  MIC: 30.7 µM (≈ 7.81 µg/mL)
HEK293
  Activity: Toxic
Candida albicans [9]
  MIC: 3.9 µg/mL
Candida albicans [10]
  Ratio: 2 - 8
Aspergillus terreus
  MIC: 30.7 µM (≈ 7.81 µg/mL)
[11]
  solubility: Soluble
Aspergillus flavus
  MIC: 15.3 µM (≈ 3.89 µg/mL)
Candida albicans [12]
  MIC: 30.7 µM (≈ 7.81 µg/mL)
Candida albicans [13]
  MIC: 15.3 µM (≈ 3.89 µg/mL)
Candida albicans [14]
  MIC50: 7.8 µg/mL (≈ 30.7 µM)
  MIC80: 31.3 µg/mL (≈ 123 µM)
Nakaseomyces glabratus
  MIC: 7.7 µM (≈ 1.96 µg/mL)
Candida albicans [15]
  Ratio: 1 - 4
Candida albicans [16]
  MIC: 7.7 µM (≈ 1.96 µg/mL)
Candida parapsilosis [17]
  MIC: 7.7 µM (≈ 1.96 µg/mL)

From ChEMBL document CHEMBL4024783, “Alkylated Piperazines and Piperazine-Azole Hybrids as Antifungal Agents” (J Med Chem, 2018)
